Source: ChEMBL document CHEMBL1629614, “Inhibition of methionyl-tRNA synthetase by REP8839 and effects of resistance mutations on enzyme activity” (Antimicrob Agents Chemother, 2009)
Substitutions are numbered along the chain they refer to. Names and notes keep the numbering of the source.

Columns and labels:
[1] = compound: C=C(F)c1sc(CNCCCNc2cc(=O)c3ccccc3[nH]2)c(C)c1Br; experiment: Ratio of Kcat to Km for Staphylococcus aureus MetRS I57N mutant in presence of methionine
Method in brief: (§1)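 Purified recombinant S. aureus MetRS (30 nM) was assayed by ATP:PPi exchange at 30°C in Tris pH 8.0 with Mg acetate, KCl and DTT. [32P]PPi was matched to ATP, and ATP or methionine was varied. Time points from 1 to 10 min were quenched with EDTA, separated by PEI-cellulose TLC and read by phosphorimager. Initial rates were fitted to Michaelis-Menten.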

[2] = compound: C=C(F)c1sc(CNCCCNc2cc(=O)c3ccccc3[nH]2)c(C)c1Br; experiment: Ratio of Kcat to Km for Staphylococcus aureus MetRS I57N mutant in presence of ATP; method in brief: as §1
[3] = compound: C=C(F)c1sc(CNCCCNc2cc(=O)c3ccccc3[nH]2)c(C)c1Br; experiment: Activity of Staphylococcus aureus MetRS I57N mutant by ATP:PPi exchange assay in presence of ATP
Method in brief: (§2)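 Purified S. aureus MetRS (wild type or mutant; E. coli-expressed, ammonium sulfate cut, anion exchange) at 30 nM. ATP:PPi exchange at 30°C in 100 mM Tris-HCl pH 8.0, 5–10 mM Mg acetate, 80 mM KCl, 2.5 mM DTT, [32P]PPi plus cold PPi equal to ATP. Quenched with EDTA over 1–10 min, PEI-cellulose TLC, phosphorimager. Initial velocities versus varied ATP or methionine fit to Michaelis-Menten.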

[4] = compound: C=C(F)c1sc(CNCCCNc2cc(=O)c3ccccc3[nH]2)c(C)c1Br; experiment: Activity of streptococcus aureus MetRS I57N mutant by scintillation proximity assay in presence of tRNA; details: Staphylococcus aureus
[5] = compound: C=C(F)c1sc(CNCCCNc2cc(=O)c3ccccc3[nH]2)c(C)c1Br; experiment: Activity of Staphylococcus aureus MetRS I57N mutant by ATP:PPi exchange assay in presence of methionine; method in brief: as §2
[6] = compound: C=C(F)c1sc(CNCCCNc2cc(=O)c3ccccc3[nH]2)c(C)c1Br; experiment: Ratio of Kcat to Km for Staphylococcus aureus MetRS I57N mutant in presence of tRNA
Method in brief: (§3)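 Purified recombinant S. aureus MetRS was assayed by tRNA aminoacylation at 30°C for 1 to 7.5 min to obtain initial rates. Buffer was Tris pH 8.0 with Mg acetate, 2.5 mM ATP, KCl, DTT, BSA, [3H]methionine and crude E. coli tRNA. Reactions were EDTA-stopped, and charged tRNA was read by scintillation proximity with polylysine beads at pH 2.0.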

[7] = compound: C=C(F)c1sc(CNCCCNc2cc(=O)c3ccccc3[nH]2)c(C)c1Br; experiment: Ratio of Kcat to Km for Staphylococcus aureus MetRS G223C mutant in presence of tRNA; method in brief: as §3
[8] = compound: C=C(F)c1sc(CNCCCNc2cc(=O)c3ccccc3[nH]2)c(C)c1Br; experiment: Activity of Staphylococcus aureus MetRS G223C mutant by ATP:PPi exchange assay in presence of methionine; method in brief: as §2
[9] = compound: C=C(F)c1sc(CNCCCNc2cc(=O)c3ccccc3[nH]2)c(C)c1Br; experiment: Activity of streptococcus aureus MetRS G223C mutant by scintillation proximity assay in presence of tRNA; details: Staphylococcus aureus
[10] = compound: C=C(F)c1sc(CNCCCNc2cc(=O)c3ccccc3[nH]2)c(C)c1Br; experiment: Activity of Staphylococcus aureus MetRS G223C mutant by ATP:PPi exchange assay in presence of ATP; method in brief: as §2
[11] = compound: C=C(F)c1sc(CNCCCNc2cc(=O)c3ccccc3[nH]2)c(C)c1Br; experiment: Ratio of Kcat to Km for Staphylococcus aureus MetRS G223C mutant in presence of ATP; method in brief: as §1
[12] = compound: C=C(F)c1sc(CNCCCNc2cc(=O)c3ccccc3[nH]2)c(C)c1Br; experiment: Ratio of Kcat to Km for Staphylococcus aureus MetRS G223C mutant in presence of methionine; method in brief: as §1
[13] = compound: C=C(F)c1sc(CNCCCNc2cc(=O)c3ccccc3[nH]2)c(C)c1Br; experiment: Ratio of Kcat to Km for Staphylococcus aureus MetRS V108M mutant in presence of methionine; method in brief: as §1
[14] = compound: C=C(F)c1sc(CNCCCNc2cc(=O)c3ccccc3[nH]2)c(C)c1Br; experiment: Ratio of Kcat to Km for Staphylococcus aureus MetRS V108M mutant in presence of tRNA; method in brief: as §3
[15] = compound: C=C(F)c1sc(CNCCCNc2cc(=O)c3ccccc3[nH]2)c(C)c1Br; experiment: Activity of Staphylococcus aureus MetRS V108M mutant by ATP:PPi exchange assay in presence of methionine; method in brief: as §2
[16] = compound: C=C(F)c1sc(CNCCCNc2cc(=O)c3ccccc3[nH]2)c(C)c1Br; experiment: Activity of Staphylococcus aureus MetRS V108M mutant by ATP:PPi exchange assay in presence of ATP; method in brief: as §2
[17] = compound: C=C(F)c1sc(CNCCCNc2cc(=O)c3ccccc3[nH]2)c(C)c1Br; experiment: Activity of streptococcus aureus MetRS V108M mutant by scintillation proximity assay in presence of tRNA; details: Staphylococcus aureus
[18] = compound: C=C(F)c1sc(CNCCCNc2cc(=O)c3ccccc3[nH]2)c(C)c1Br; experiment: Ratio of Kcat to Km for Staphylococcus aureus MetRS V108M mutant in presence of ATP; method in brief: as §1
[19] = compound: C=C(F)c1sc(CNCCCNc2cc(=O)c3ccccc3[nH]2)c(C)c1Br; experiment: Ratio of Kcat to Km for Staphylococcus aureus MetRS G54S mutant in presence of methionine; method in brief: as §1
[20] = compound: C=C(F)c1sc(CNCCCNc2cc(=O)c3ccccc3[nH]2)c(C)c1Br; experiment: Activity of Staphylococcus aureus MetRS G54S mutant by ATP:PPi exchange assay in presence of methionine; method in brief: as §2
[21] = compound: C=C(F)c1sc(CNCCCNc2cc(=O)c3ccccc3[nH]2)c(C)c1Br; experiment: Activity of streptococcus aureus MetRS G54S mutant by scintillation proximity assay in presence of tRNA; details: Staphylococcus aureus
[22] = compound: C=C(F)c1sc(CNCCCNc2cc(=O)c3ccccc3[nH]2)c(C)c1Br; experiment: Ratio of Kcat to Km for Staphylococcus aureus MetRS G54S mutant in presence of ATP; method in brief: as §1
[23] = compound: C=C(F)c1sc(CNCCCNc2cc(=O)c3ccccc3[nH]2)c(C)c1Br; experiment: Activity of Staphylococcus aureus MetRS G54S mutant by ATP:PPi exchange assay in presence of ATP; method in brief: as §2
[24] = compound: C=C(F)c1sc(CNCCCNc2cc(=O)c3ccccc3[nH]2)c(C)c1Br; experiment: Ratio of Kcat to Km for Staphylococcus aureus MetRS G54S mutant in presence of tRNA; method in brief: as §3
[25] = compound: C=C(F)c1sc(CNCCCNc2cc(=O)c3ccccc3[nH]2)c(C)c1Br; experiment: Ratio of Kcat to Km for Staphylococcus aureus MetRS I57N V242F mutant in presence of ATP; method in brief: as §1
[26] = compound: C=C(F)c1sc(CNCCCNc2cc(=O)c3ccccc3[nH]2)c(C)c1Br; experiment: Activity of Staphylococcus aureus MetRS I57N, V242F mutant by ATP:PPi exchange assay in presence of ATP; method in brief: as §2
[27] = compound: C=C(F)c1sc(CNCCCNc2cc(=O)c3ccccc3[nH]2)c(C)c1Br; experiment: Ratio of Kcat to Km for Staphylococcus aureus MetRS I57N V242F mutant in presence of methionine; method in brief: as §1
[28] = compound: C=C(F)c1sc(CNCCCNc2cc(=O)c3ccccc3[nH]2)c(C)c1Br; experiment: Activity of streptococcus aureus MetRS I57N, V242F mutant by scintillation proximity assay in presence of tRNA; details: Staphylococcus aureus
[29] = compound: C=C(F)c1sc(CNCCCNc2cc(=O)c3ccccc3[nH]2)c(C)c1Br; experiment: Ratio of Kcat to Km for Staphylococcus aureus MetRS I57N V242F mutant in presence of tRNA; method in brief: as §3
[30] = compound: C=C(F)c1sc(CNCCCNc2cc(=O)c3ccccc3[nH]2)c(C)c1Br; experiment: Activity of Staphylococcus aureus MetRS I57N, V242F mutant by ATP:PPi exchange assay in presence of methionine; method in brief: as §2

B1: Methionine--tRNA ligase (Staphylococcus aureus subsp. aureus MW2), Q8NY00 I57N (protein)
chain: MAKETFYITTPIYYPSGNLHIGHAYSTVAGDVIARYKRMQGYDVRYLTGTDEHGQKNQEKAQKAGKTEIEYLDEMIAGIKQLWAKLEISNDDFIRTTEERHKHVVEQVFERLLKQGDIYLGEYEGWYSVPDETYYTESQLVDPQYENGKIIGGKSPDSGHEVELVKEESYFFNISKYTDRLLEFYDQNPDFIQPPSRKNEMINNFIKPGLADLAVSRTSFNWGVHVPSNPKHVVYVWIDALVNYISALGYLSDDESLFNKYWPADIHLMAKEIVRFHSIIWPILLMALDLPLPKKVFAHGWILMKDGKMSKSKGNVVDPNILIDRYGLDATRYYLMRELPFGSDGVFTPEAFVERTNFDLANDLGNLVNRTISMVNKYFDGELPAYQGPLHELDEEMEAMALETVKSYTESMESLQFSVALSTVWKFISRTNKYIDETTPWVLAKDDSQKDMLGNVMAHLVENIRYAAVLLRPFLTHAPKEIFEQLNINNPQFMEFSSLEQYGVLTESIMVTGQPKPIFPRLDSEAEIAYIKESMQPPATEEEKEEIPSKPQIDIKDFDKVEIKAATIINAEHVKKSDKLLKIQVDLDSEQRQIVSGIAKFYTPDDIIGKKVAVVTNLKPAKLMGQKSEGMILSAEKDGVLTLVSLPSAIPNGAVIK
- kcat/Km [1]: 560000 M⁻¹ s⁻¹
- kcat/Km [2]: 17000 M⁻¹ s⁻¹
- Km [3]: 820 µM
- Km [4]: 0.93 µM
- kcat [4]: 0.023 s⁻¹
- Km [5]: 25 µM
- kcat [5]: 14 s⁻¹
- kcat/Km [6]: 25000 M⁻¹ s⁻¹

B2: Methionine--tRNA ligase (Staphylococcus aureus subsp. aureus MW2), Q8NY00 G223C (protein)
chain: B1 chain with N57I, G223C
- kcat/Km [7]: 15000 M⁻¹ s⁻¹
- Km [8]: 680 µM
- kcat [8]: 10 s⁻¹
- Km [9]: 2.5 µM
- kcat [9]: 0.037 s⁻¹
- Km [10]: 750 µM
- kcat/Km [11]: 13000 M⁻¹ s⁻¹
- kcat/Km [12]: 10000 M⁻¹ s⁻¹

B3: Methionine--tRNA ligase (Staphylococcus aureus subsp. aureus MW2), Q8NY00 V108M (protein)
chain: B1 chain with N57I, V108M
- kcat/Km [13]: 110000 M⁻¹ s⁻¹
- kcat/Km [14]: 230000 M⁻¹ s⁻¹
- Km [15]: 140 µM
- kcat [15]: 15 s⁻¹
- Km [16]: 650 µM
- Km [17]: 3.2 µM
- kcat [17]: 0.74 s⁻¹
- kcat/Km [18]: 23000 M⁻¹ s⁻¹

B4: Methionine--tRNA ligase (Staphylococcus aureus subsp. aureus MW2), Q8NY00 G54S (protein)
chain: B1 chain with G54S, N57I
- kcat/Km [19]: 70000 M⁻¹ s⁻¹
- Km [20]: 75 µM
- kcat [20]: 5 s⁻¹
- Km [21]: 0.27 µM
- kcat [21]: 0.009 s⁻¹
- kcat/Km [22]: 10000 M⁻¹ s⁻¹
- Km [23]: 500 µM
- kcat/Km [24]: 33000 M⁻¹ s⁻¹

B5: Methionine--tRNA ligase (Staphylococcus aureus subsp. aureus MW2), Q8NY00 I57N,V242F (protein)
chain: B1 chain with V242F
- kcat/Km [25]: 17000 M⁻¹ s⁻¹
- Km [26]: 810 µM
- kcat/Km [27]: 700000 M⁻¹ s⁻¹
- Km [28]: 10 µM
- kcat [28]: 0.124 s⁻¹
- kcat/Km [29]: 12000 M⁻¹ s⁻¹
- Km [30]: 20 µM
- kcat [30]: 14 s⁻¹
